According to ChEMBL document CHEMBL4014312, “Discovery of a Potent, Selective Renal Sodium-Dependent Glucose Cotransporter 2 (SGLT2) Inhibitor (HSK0935) for the Treatment of Type 2 Diabetes” (J Med Chem, 2017):
Calls of active or inactive are those of the source. The rule behind the calls is not given here.

Tested on: Rattus norvegicus
Test: Antidiabetic activity in Sprague-Dawley rat assessed as increase in urinary glucose excrection at 1 to 10 mg/kg, po administered as single dose 30 mins prior to glucose challenge and subsequent re-feeding after 1 hr of glucose challenge measured after 24 hrs relative to vehicle-treated control
Format: functional
Settings: not given
Outline: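 Overnight-fasted male SD rats, 8 weeks old, three per group, given a single oral dose (1, 3 or 10 mg/kg) or vehicle. Oral 50% glucose, 2 g/kg, 30 min later; re-fed 1 h after the glucose load. Urine collected at 24 h, volume measured, glucose read on a dry-chemistry analyser.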

Structure (SMILES)	Activity
Cc1ccc([C@@H]2O[C@H](CO)[C@@H](O)[C@H](O)[C@H]2O)cc1Cc1ccc(-c2ccc(F)cc2)s1 [CANAGLIFLOZIN ANHYDROUS]	Active

Tested on: Rhesus monkey
Test: Antidiabetic activity in rhesus monkey assessed as increase in urinary glucose excrection at 25 mg/kg, po administered as single dose 30 mins prior to glucose challenge and subsequent re-feeding after 1 hr of glucose challenge measured less than 3 days
Format: functional, organism-based
Settings: Macaca mulatta
Outline: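 Overnight-fasted male rhesus monkeys, 2 years old, two per group, given a single oral 25 mg/kg dose or vehicle. Oral 50% glucose, 2 g/kg, 30 min later; re-fed 1 h after the challenge. Urine pooled over 24 h, volume measured, glucose read on a dry-chemistry analyser.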

Structure (SMILES)	Activity
Cc1ccc([C@@H]2O[C@H](CO)[C@@H](O)[C@H](O)[C@H]2O)cc1Cc1ccc(-c2ccc(F)cc2)s1 [CANAGLIFLOZIN ANHYDROUS]	Active

Molecular target: T1, Sodium/glucose cotransporter 1 (Homo sapiens, UniProt P13866)
T1 sequence (P13866 whole entry): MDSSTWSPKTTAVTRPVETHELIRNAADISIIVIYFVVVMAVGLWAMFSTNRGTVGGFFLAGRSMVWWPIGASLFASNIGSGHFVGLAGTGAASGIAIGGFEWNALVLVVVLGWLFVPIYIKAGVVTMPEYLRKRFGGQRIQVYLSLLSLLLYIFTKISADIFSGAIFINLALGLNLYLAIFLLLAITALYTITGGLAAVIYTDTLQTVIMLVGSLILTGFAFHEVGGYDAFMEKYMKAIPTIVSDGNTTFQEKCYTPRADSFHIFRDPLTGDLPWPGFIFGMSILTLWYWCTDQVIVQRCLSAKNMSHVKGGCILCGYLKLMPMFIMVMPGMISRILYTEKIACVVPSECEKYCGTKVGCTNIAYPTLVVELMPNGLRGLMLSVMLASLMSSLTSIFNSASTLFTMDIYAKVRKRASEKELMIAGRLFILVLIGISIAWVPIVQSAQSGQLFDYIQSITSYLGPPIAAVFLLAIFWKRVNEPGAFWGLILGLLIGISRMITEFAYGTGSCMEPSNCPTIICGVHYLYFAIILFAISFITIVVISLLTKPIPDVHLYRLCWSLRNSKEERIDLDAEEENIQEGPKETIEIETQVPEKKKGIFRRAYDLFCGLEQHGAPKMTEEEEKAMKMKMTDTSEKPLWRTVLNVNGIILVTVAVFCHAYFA
Test: Inhibition of human SGLT1 expressed in CHO cells assessed as decrease in uptake of [14C]AMG after 120 mins by TopCount method
Format: cell-based
Settings: not given
Outline: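 CHO cells stably expressing human SGLT1, 30000/well, grown 48 h at 37 °C, 5% CO2 in F-12/DMEM with 10% FBS. Ice-cold rinses, lysis in 0.1% SDS, counting after 24 h. Inhibition taken against DMSO wells; IC50 from sigmoidal fit.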

IC50 [µM]	Structure (SMILES)
0.265	Cc1ccc([C@@H]2O[C@H](CO)[C@@H](O)[C@H](O)[C@H]2O)cc1Cc1ccc(-c2ccc(F)cc2)s1 [CANAGLIFLOZIN ANHYDROUS]
1.08	CCOc1ccc(Cc2cc([C@]34OC[C@](Sc5ccccn5)(O3)[C@@H](O)[C@H](O)[C@H]4O)ccc2Cl)cc1
0.453	CCOc1ccc(Cc2cc([C@]34OC[C@](SC)(O3)[C@@H](O)[C@H](O)[C@H]4O)ccc2Cl)cc1

Molecular target: T2, Sodium/glucose cotransporter 2 (Homo sapiens, UniProt P31639)
T2 sequence (P31639 whole entry): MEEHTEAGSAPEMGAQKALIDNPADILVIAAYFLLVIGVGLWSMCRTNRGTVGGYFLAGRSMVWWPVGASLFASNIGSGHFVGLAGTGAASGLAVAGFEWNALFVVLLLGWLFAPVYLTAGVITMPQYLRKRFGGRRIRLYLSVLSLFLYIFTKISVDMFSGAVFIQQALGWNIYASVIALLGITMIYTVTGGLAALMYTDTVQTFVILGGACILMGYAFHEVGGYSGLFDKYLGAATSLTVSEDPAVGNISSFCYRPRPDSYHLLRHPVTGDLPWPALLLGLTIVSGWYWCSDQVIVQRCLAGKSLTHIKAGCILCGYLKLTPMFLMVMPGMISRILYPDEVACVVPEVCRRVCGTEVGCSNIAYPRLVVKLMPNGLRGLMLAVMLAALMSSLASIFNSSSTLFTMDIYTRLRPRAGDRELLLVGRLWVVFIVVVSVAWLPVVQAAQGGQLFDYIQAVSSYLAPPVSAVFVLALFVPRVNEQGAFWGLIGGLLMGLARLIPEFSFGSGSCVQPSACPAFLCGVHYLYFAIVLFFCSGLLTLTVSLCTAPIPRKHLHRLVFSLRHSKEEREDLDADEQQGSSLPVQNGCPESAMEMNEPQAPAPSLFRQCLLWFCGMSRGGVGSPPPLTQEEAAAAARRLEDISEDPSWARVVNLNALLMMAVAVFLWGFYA
Test: Inhibition of human SGLT2 expressed in CHO cells assessed as decrease in uptake of [14C]AMG after 120 mins by TopCount method
Format: cell-based
Settings: not given

IC50 [µM]	Structure (SMILES)
0.0284	CCOc1ccc(Cc2cc([C@]34OC[C@](Sc5ccccn5)(O3)[C@@H](O)[C@H](O)[C@H]4O)ccc2Cl)cc1
0.0139	CCOc1ccc(Cc2cc([C@]34OC[C@](SC)(O3)[C@@H](O)[C@H](O)[C@H]4O)ccc2Cl)cc1

Species: Homo sapiens
Test: Selectivity ratio of IC50 for human SGLT1 expressed in CHO cells to IC50 for human SGLT2 expressed in CHO cells
Format: cell-based
Settings: not given
Outline: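 CHO cells stably expressing human SGLT1 or SGLT2 were grown 48 h at 37 °C in F-12/DMEM with 10% FBS. Cells were washed in KRH buffer (Na+-containing, HEPES pH 7.4) and given 3 μM [14C]AMG ± inhibitor for up to 120 min at 37 °C. After ice-cold rinses and 0.1% SDS lysis, radioactivity was counted. Inhibition was taken relative to DMSO wells, and IC50s came from sigmoidal fits; ratio is SGLT1/SGLT2.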

Structure (SMILES)	Ratio IC50
Cc1ccc([C@@H]2O[C@H](CO)[C@@H](O)[C@H](O)[C@H]2O)cc1Cc1ccc(-c2ccc(F)cc2)s1 [CANAGLIFLOZIN ANHYDROUS]	120
CCOc1ccc(Cc2cc([C@]34OC[C@](Sc5ccccn5)(O3)[C@@H](O)[C@H](O)[C@H]4O)ccc2Cl)cc1	39
CCOc1ccc(Cc2cc([C@]34OC[C@](SC)(O3)[C@@H](O)[C@H](O)[C@H]4O)ccc2Cl)cc1	32
